Compounds with a hit are over-represented: about 1.3% of the library has one in this group of screens.
RAD54 inh = inhibitors of human RAD54 branch migration, primary screen, biochemical, fluorescence, single point; inhibition, % at 10.4 µM; DNA repair and recombination protein RAD54-like (Homo sapiens), Q92698; 360,000 compounds, 0.14% hits; RAD54 Holliday junction branch migration, FAM/BHQ fluorescence;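 active means mean normalized replicate activity at least 40 and at least half of replicates scoring 40 or more; inconclusive means only one of the two criteria met; inactive means mean below 40 and under half of replicates reaching 40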;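 further: 0% = median of neutral control wells and 100% = median of positive control wells; inhibitors cause a drop in the FAM fluorescence signal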
Target sequence (Q92698 whole entry, looked up): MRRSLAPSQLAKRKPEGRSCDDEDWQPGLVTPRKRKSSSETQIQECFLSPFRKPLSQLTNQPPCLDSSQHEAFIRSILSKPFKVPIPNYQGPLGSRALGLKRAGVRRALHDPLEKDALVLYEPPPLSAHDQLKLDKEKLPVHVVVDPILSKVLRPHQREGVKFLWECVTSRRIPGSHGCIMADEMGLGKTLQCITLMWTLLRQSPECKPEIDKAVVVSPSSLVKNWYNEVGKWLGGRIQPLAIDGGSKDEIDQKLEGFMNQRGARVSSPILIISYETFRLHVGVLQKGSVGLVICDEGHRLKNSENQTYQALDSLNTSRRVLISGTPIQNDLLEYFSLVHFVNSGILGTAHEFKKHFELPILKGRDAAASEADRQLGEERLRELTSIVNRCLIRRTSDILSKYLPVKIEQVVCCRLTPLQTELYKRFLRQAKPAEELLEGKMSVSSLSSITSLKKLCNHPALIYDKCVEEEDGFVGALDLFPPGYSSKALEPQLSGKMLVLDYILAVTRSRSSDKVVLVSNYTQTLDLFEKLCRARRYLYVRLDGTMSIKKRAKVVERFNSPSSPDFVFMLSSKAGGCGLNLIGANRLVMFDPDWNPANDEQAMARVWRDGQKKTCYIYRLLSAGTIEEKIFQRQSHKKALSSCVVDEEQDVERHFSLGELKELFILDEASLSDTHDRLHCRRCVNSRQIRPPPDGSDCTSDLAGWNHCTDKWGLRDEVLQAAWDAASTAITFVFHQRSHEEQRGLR
RAD52 inh = RAD52 DNA annealing inhibitors, primary screen, biochemical, FRET, single point, set 2 | 360,000 compounds, 0.46% hits | recombinant RAD52 DNA annealing, FRET fluorescence | inhibition, % at 18.7 µM | DNA repair protein RAD52 homolog (Homo sapiens), P43351;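 active means every replicate showing at least 50% inhibition; inconclusive means mean inhibition at least 50% but not in every replicate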
Casp6 inh = human caspase-6 inhibitors, primary screen, biochemical, VEID-R110 fluorescence, single point, set 2. P55212. purified caspase-6, Z-VEID-R110 cleavage fluorescence. inhibition, % at 12.5 µM. 350,000 compounds, 0.53% hits. AID 686996, 2013;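 active means mean inhibition across replicates at least about 35%, with every replicate also reaching that limit, limit read from the data; inconclusive means only one of the two criteria met; inactive means neither criterion met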;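 further: 0% = median of neutral control wells and 100% = no fluorescence left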
AF4-AF9 inh = inhibitors of AF4 peptide binding to AF9, primary screen, biochemical, AlphaScreen, biotin-AF4 peptide, FLAG-AF9, single point; inhibition, % at 10 µM; AID 651704, 2012; 350,000 compounds, 0.47% hits;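 active means every replicate reaching a set inhibition limit, whatever the replicate mean, cut at about 25% in these data; inconclusive means mean inhibition reaches that limit but some replicates miss it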;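 further: 0% = plate neutral control median and 100% = total signal loss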
XiGFP reactiv = activators of inactive X chromosome reactivation, primary screen, imaging, XiGFP fibroblasts, GFP high-content imaging, set 2. activation, % at 7.58 µM. XiGFP mouse fibroblasts, % GFP-positive cells imaging, 3 d; cells co-treated with 5-aza-dC sensitizer; scaled so ellipticine positive control = 100%. 360,000 compounds, 0.055% hits;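 active means mean normalized replicate activation at least 10% and every replicate at or above 10%; inconclusive means only one of the two criteria met; inactive means mean below 10% and not all replicates reach 10%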;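 further: 0% = median of on-plate neutral control wells and 100% = ellipticine 6 µM median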
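Assay system – SV40-immortalized XiGFP fibroblast cells, line 68-5-11 · Buffer or medium – DMEM supplemented with 5-aza-dC as sensitizing agent · Dosing – one concentration, pinned · Benchmarks – positive control ellipticine, 6 µM final · Times – 3 days compound exposure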
S100A4 inh HTS = inhibitors of S100A4-myosin IIA peptide binding, primary screen, biochemical, fluorescence polarization, TAMRA-MyoIIA peptide. inhibition, % at 10.7 µM. 360,000 compounds, 0.14% hits;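 active means mean inhibition of at least 70% across replicates, with every replicate also reaching that level; inconclusive means mean inhibition reaches 70% but some replicates fall short; inactive means mean inhibition below 70%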
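Material: human S100A4 monomer with TAMRA-labelled myosin IIA peptide; buffer or medium: HEPES pH 7.2 with CaCl2, KCl, NaCl, DTT, Triton; compound dosing: one concentration per compound; schedule: 5 min incubation before reading; benchmarks: neutral control DMSO, positive control TFP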
Active calls of the source: *; i = inactive; ? = inconclusive; / = not tested or not shown; ! = not confirmed by another sample.

SMILES	RAD54 inh	RAD52 inh	Casp6 inh	AF4-AF9 inh	XiGFP reactiv	S100A4 inh HTS
Cc1cc(C=O)c(C)n1-c1cccc(C(=O)O)c1	/	-19	33	2	0	-7
N#Cc1c(-c2ccccc2)cc(-c2ccc3c(c2)OCO3)[nH]c1=O	-5	-8	1	-1	0	-3
CC(C)c1ccc(C(C)NC(=S)NC2CCCCC2)cc1 (stereo not given)	-2	7	2	0	0	0
CC(=O)c1ccc(OCC(=O)Nc2ccc(N3CCCCC3)cc2)cc1	2	1	-9	26*	0	-3
Cc1ccc(-n2nc3c([n+]2[O-])CCc2c-3no[n+]2[O-])cc1	1	/	/	/	/	/
O=C1C(NS(=O)(=O)c2ccccc2)=C(N2CCN(c3ccc(F)cc3)CC2)C(=O)c2ccccc21	-5	-5	7	64*	0	-2
O=C(Cc1cccnc1)N1CC(=O)N2[C@H](CO)[C@@H](c3ccc(-c4cccc(F)c4)cc3)[C@@H]2C1	/	/	/	/	1	/
CN1C(=O)c2cc(NC(=O)Nc3ccccc3Cl)ccc2OC[C@H]2O[C@H](CC(=O)NCCCN3CCOCC3)CC[C@@H]21	12	8	-26	1	0	0
O=C1C=CC(=O)N1Cc1ccccc1	-6	0	-4	48*	0	1
Cn1c(SCC(=O)c2ccc(O)c(O)c2)nnc1-c1ccccc1	-4	-11	13	-20	0	1
CO[C@H]1CN(C)C(=O)c2cc(NC(=O)Nc3cccc(F)c3)ccc2OC[C@@H](C)N(C(=O)C2CC2)C[C@@H]1C	0	/	/	/	0	/
COc1ccccc1-c1ccc(C2[C@@H]3CN(S(=O)(=O)c4ccccc4)C[C@H]2N3)cc1 (stereo not given in full)	/	55*	/	/	0	/
CC1CCN(C2=C(NS(=O)(=O)c3ccccc3)C(=O)c3ccccc3C2=O)CC1	/	-8	11	57*	0	-3
CC[n+]1c(/C=C/C=C/N(C(C)=O)c2ccccc2)sc2cc(OC)ccc21	/	i	-5	-65	52*	199*
COc1ccc(S(=O)(=O)N(C)C[C@@H]2Oc3ccc(NC(=O)NC(C)C)cc3CC(=O)N([C@@H](C)CO)C[C@@H]2C)cc1	51*	14	2	1	0	11
CCc1nc2ccc(C(=O)NCCOc3ccc(OC)cc3)cn2c1N(C)Cc1ccc(N(C)C)cc1	4	-97	-2	14	0	-2
C[C@H](CO)N1C[C@H](C)[C@H](CN(C)S(=O)(=O)c2cccs2)OCCCC[C@H](C)Oc2ccc(NS(=O)(=O)c3cn(C)cn3)cc2C1=O	-1	109*	1	-2	0	-2
CN1CCN(c2nc(-c3ccccc3Cl)nc3ccccc23)CC1	6	-11	-2	2	0	0
COC1=C(Br)C(=O)c2nc(C)ccc2C1=O	2	-7	95*	-6	0	0
CO[C@H]1CN(C)C(=O)c2ccc(NS(C)(=O)=O)cc2OC[C@H](C)N(C)C[C@@H]1C	/	-13	2	-3	0	9
C[C@@H]1CN([C@@H](C)CO)S(=O)(=O)c2ccc(C3=CCCCC3)cc2O[C@H]1CN(C)C(=O)CN(C)C	-7	33	3	-4	0	-46

Screening data from PubChem.
